Data on six compounds can be found in ChEMBL document CHEMBL1148937, “Anti-inflammatory phloroglucinols and terpenoids from Garcinia subelliptica” (J Nat Prod, 2004).

Each structure is given as a SMILES string. Some results are limits rather than exact numbers.

One experiment deals with N9. The experiment in a line: Antiinflammatory activity against mouse N9 cells assessed as inhibition of LPS/IFN-gamma-induced nitrite accumulation at >30 uM after 24 hrs. The experiment is classed as functional.
Conditions: not given
In outline:
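N9 microglial cells stimulated with LPS (10 ng/mL) plus IFN-γ (10 U/mL) for 24 h. NO production measured as nitrite accumulation in the medium by Griess reaction. IC50 in µM; where 50% inhibition was not reached at the highest concentration, % inhibition is given. Means ± SEM, n = 3-5.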
For `CC(C)=CC[C@H]1C[C@@H](CC=C(C)C)C(C)(C)[C@@H](C(=O)C(C)C)C1=O` [GARCINIELLIPTONE N], the “inhibition (INH)” value is 34.5%.
The same measure, in the same setting: in the case of `COC(=O)[C@]1(CC=C(C)C)C[C@@H](CC=C(C)C)C(C)(C)[C@@H](C(=O)C(C)C)C1=O` [GARCINIELLIPTONE O] it was 34.6%.

Another experiment relates to RAW264.7. The experiment in a line: Antiinflammatory activity against mouse RAW264.7 cells assessed as inhibition of LPS-induced nitrite accumulation after 24 hrs. To be noted: RAW264.7, 24 h. Type of experiment: functional, cell-based. The method in brief:
(§1)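 RAW 264.7 macrophage-like cells stimulated with LPS (1 µg/mL) for 24 h. Nitrite accumulated in the medium was measured by Griess reaction as an index of NO production. IC50 in µM; % inhibition is reported when 50% inhibition was not reached at the top concentration. Means ± SEM, n = 3-5.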
As usually defined, the IC50 is the concentration needed to halve the response being measured. As for `CC(=N)NCc1cccc(CN)c1` [1400W], the IC50 stood at 2.9 µM.
Turning to `CC(C)=CC[C@H]1C[C@]2(C(=O)C(C)C)C(=O)[C@@](CC=C(C)C)(C(=O)C3=C2O[C@@H](C(C)(C)O)C3)C1(C)C` [GARCINIELLIPTONE L], the half-inhibitory concentration (IC50) came out at 22.7 µM.
Turning to `CC(C)=CC[C@H]1C[C@]2(C(=O)C(C)C)C(=O)[C@@](CC=C(C)C)(C(=O)C3=C2O[C@H](C(C)(C)O)C3)C1(C)C` [GARCINIELLIPTONE M], the IC50 was determined as 15.3 µM.
Turning to `CC(C)=CC[C@H]1C[C@@H](CC=C(C)C)C(C)(C)[C@@H](C(=O)C(C)C)C1=O` [GARCINIELLIPTONE N], the IC50 is more than 30 µM.
Take `COC(=O)[C@]1(CC=C(C)C)C[C@@H](CC=C(C)C)C(C)(C)[C@@H](C(=O)C(C)C)C1=O` [GARCINIELLIPTONE O]: the IC50 is more than 30 µM.

The subject of the next experiment is Neutrophil. The experiment in a line: Induction of fMLP/CB-stimulated superoxide anion generation in rat neutrophil. The experiment is classed as functional, cell-based.
Conditions: not given
The method in brief:
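Rat neutrophils stimulated with fMLP (0.3 µM) plus cytochalasin B (5 µg/mL). Superoxide anion generation measured across a concentration range of test agent.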
For `CC(C)=CC[C@H]1C[C@]2(C(=O)C(C)C)C(=O)[C@@](CC=C(C)C)(C(=O)C3=C2O[C@@H](C(C)(C)O)C3)C1(C)C` [GARCINIELLIPTONE L], the Activity entry is “Dose-dependent effect”.
For the compound `CC(C)=CC[C@H]1C[C@]2(C(=O)C(C)C)C(=O)[C@@](CC=C(C)C)(C(=O)C3=C2O[C@H](C(C)(C)O)C3)C1(C)C` [GARCINIELLIPTONE M], the Activity entry is “Dose-dependent effect”.

Another experiment has as its system Mast cell. Briefly: Inhibition of compound 48/80-stimulated histamine release in rat mast cell. Type of experiment: functional, cell-based.
Conditions: not given
For `CC(C)=CC[C@H]1C[C@]2(C(=O)C(C)C)C(=O)[C@@](CC=C(C)C)(C(=O)C3=C2O[C@@H](C(C)(C)O)C3)C1(C)C` [GARCINIELLIPTONE L], the IC50 is more than 30 µM.
Take `CC(C)=CC[C@H]1C[C@]2(C(=O)C(C)C)C(=O)[C@@](CC=C(C)C)(C(=O)C3=C2O[C@H](C(C)(C)O)C3)C1(C)C` [GARCINIELLIPTONE M]: the IC50 was 19 µM.
The same measure, in the same setting: as for `CC(C)=CC[C@H]1C[C@@H](CC=C(C)C)C(C)(C)[C@@H](C(=O)C(C)C)C1=O` [GARCINIELLIPTONE N], the figure is more than 30 µM; as for `COC(=O)[C@]1(CC=C(C)C)C[C@@H](CC=C(C)C)C(C)(C)[C@@H](C(=O)C(C)C)C1=O` [GARCINIELLIPTONE O], more than 30 µM.
Compound `CCN(CC)CCCC(C)Nc1c2ccc(Cl)cc2nc2ccc(OC)cc12` (configuration not stated) [QUINACRINE] came in with a half-inhibitory concentration (IC50) of 23.3 µM.

The next experiment deals with Mast cell. Briefly: Inhibition of compound 48/80-stimulated histamine release in rat mast cell at >30 uM. Type of experiment: functional.
Conditions: not given
As for `CC(C)=CC[C@H]1C[C@@H](CC=C(C)C)C(C)(C)[C@@H](C(=O)C(C)C)C1=O` [GARCINIELLIPTONE N], the “inhibition (INH)” value worked out at 13.7%.
Turning to `COC(=O)[C@]1(CC=C(C)C)C[C@@H](CC=C(C)C)C(C)(C)[C@@H](C(=O)C(C)C)C1=O` [GARCINIELLIPTONE O], the “inhibition (INH)” value is reported as 32.8%.

A further experiment concerns Mast cell. Briefly: Inhibition of compound 48/80-stimulated beta-glucuronidase release in rat peritoneal mast cell. Type of experiment: functional, cell-based.
Conditions: not given
The compound `CC(C)=CC[C@H]1C[C@]2(C(=O)C(C)C)C(=O)[C@@](CC=C(C)C)(C(=O)C3=C2O[C@@H](C(C)(C)O)C3)C1(C)C` [GARCINIELLIPTONE L] returned an IC50 of 22.9 µM.
Same read-out and setting: as for `CC(C)=CC[C@H]1C[C@]2(C(=O)C(C)C)C(=O)[C@@](CC=C(C)C)(C(=O)C3=C2O[C@H](C(C)(C)O)C3)C1(C)C` [GARCINIELLIPTONE M], the figure is 13.6 µM; as for `CC(C)=CC[C@H]1C[C@@H](CC=C(C)C)C(C)(C)[C@@H](C(=O)C(C)C)C1=O` [GARCINIELLIPTONE N], more than 30 µM; as for `COC(=O)[C@]1(CC=C(C)C)C[C@@H](CC=C(C)C)C(C)(C)[C@@H](C(=O)C(C)C)C1=O` [GARCINIELLIPTONE O], more than 30 µM.
For `CCN(CC)CCCC(C)Nc1c2ccc(Cl)cc2nc2ccc(OC)cc12` (configuration not stated) [QUINACRINE], the IC50 worked out at 13.7 µM.

A further experiment concerns RAW264.7. The experiment in a line: Antiinflammatory activity against mouse RAW264.7 cells assessed as inhibition of LPS-induced TNFalpha production at 30 uM.
Conditions: not given
The experiment is classed as functional. The method in brief:
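TNF-α production in the culture medium of LPS-stimulated RAW 264.7 cells, with test agent at 30 µM. Expressed as % inhibition.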
By inhibition is commonly meant the percentage by which the read-out fell short of the control. With `CC(C)=CC[C@H]1C[C@]2(C(=O)C(C)C)C(=O)[C@@](CC=C(C)C)(C(=O)C3=C2O[C@@H](C(C)(C)O)C3)C1(C)C` [GARCINIELLIPTONE L], the inhibition at 30 µM stood at 32.1%.
In the case of `CC(C)=CC[C@H]1C[C@]2(C(=O)C(C)C)C(=O)[C@@](CC=C(C)C)(C(=O)C3=C2O[C@H](C(C)(C)O)C3)C1(C)C` [GARCINIELLIPTONE M], the inhibition at 30 µM came to 36.9%.

Another experiment deals with N9. The experiment in a line: Antiinflammatory activity against mouse N9 cells assessed as inhibition of LPS/IFN-gamma-induced nitrite accumulation after 24 hrs. To be noted: N9, 24 h.
With `CC(=N)NCc1cccc(CN)c1` [1400W], the IC50 stood at 6.3 µM.
With `CC(C)=CC[C@H]1C[C@]2(C(=O)C(C)C)C(=O)[C@@](CC=C(C)C)(C(=O)C3=C2O[C@@H](C(C)(C)O)C3)C1(C)C` [GARCINIELLIPTONE L], the concentration for half-maximal inhibition (IC50) is 12.8 µM.
On to `CC(C)=CC[C@H]1C[C@]2(C(=O)C(C)C)C(=O)[C@@](CC=C(C)C)(C(=O)C3=C2O[C@H](C(C)(C)O)C3)C1(C)C` [GARCINIELLIPTONE M], for which the IC50 was more than 30 µM.
With `CC(C)=CC[C@H]1C[C@@H](CC=C(C)C)C(C)(C)[C@@H](C(=O)C(C)C)C1=O` [GARCINIELLIPTONE N], the IC50 was more than 30 µM.
Turning to `COC(=O)[C@]1(CC=C(C)C)C[C@@H](CC=C(C)C)C(C)(C)[C@@H](C(=O)C(C)C)C1=O` [GARCINIELLIPTONE O], the IC50 was more than 30 µM.

The next experiment deals with RAW264.7. The experiment in a line: Antiinflammatory activity against mouse RAW264.7 cells assessed as inhibition of LPS-induced nitrite accumulation at >30 uM after 24 hrs.
Conditions: not given
The experiment is classed as functional. The method in brief:
as §1
On to `CC(C)=CC[C@H]1C[C@@H](CC=C(C)C)C(C)(C)[C@@H](C(=O)C(C)C)C1=O` [GARCINIELLIPTONE N], for which the “inhibition (INH)” value came to 5.7%.
On the same count and under the same terms, as for `COC(=O)[C@]1(CC=C(C)C)C[C@@H](CC=C(C)C)C(C)(C)[C@@H](C(=O)C(C)C)C1=O` [GARCINIELLIPTONE O], the figure is 22.1%.

The subject of another experiment is Mast cell. Briefly: Inhibition of compound 48/80-stimulated beta-glucuronidase release in rat mast cell at >30 uM. Type of experiment: functional.
Conditions: not given
For the compound `CC(C)=CC[C@H]1C[C@@H](CC=C(C)C)C(C)(C)[C@@H](C(=O)C(C)C)C1=O` [GARCINIELLIPTONE N], the “inhibition (INH)” value stood at 30.2%.
In the case of `COC(=O)[C@]1(CC=C(C)C)C[C@@H](CC=C(C)C)C(C)(C)[C@@H](C(=O)C(C)C)C1=O` [GARCINIELLIPTONE O], the “inhibition (INH)” value worked out at 43.9%.
